The target of test [1] is T1, Estrogen receptor (Homo sapiens, UniProt P03372).
T1 sequence (P03372 whole entry): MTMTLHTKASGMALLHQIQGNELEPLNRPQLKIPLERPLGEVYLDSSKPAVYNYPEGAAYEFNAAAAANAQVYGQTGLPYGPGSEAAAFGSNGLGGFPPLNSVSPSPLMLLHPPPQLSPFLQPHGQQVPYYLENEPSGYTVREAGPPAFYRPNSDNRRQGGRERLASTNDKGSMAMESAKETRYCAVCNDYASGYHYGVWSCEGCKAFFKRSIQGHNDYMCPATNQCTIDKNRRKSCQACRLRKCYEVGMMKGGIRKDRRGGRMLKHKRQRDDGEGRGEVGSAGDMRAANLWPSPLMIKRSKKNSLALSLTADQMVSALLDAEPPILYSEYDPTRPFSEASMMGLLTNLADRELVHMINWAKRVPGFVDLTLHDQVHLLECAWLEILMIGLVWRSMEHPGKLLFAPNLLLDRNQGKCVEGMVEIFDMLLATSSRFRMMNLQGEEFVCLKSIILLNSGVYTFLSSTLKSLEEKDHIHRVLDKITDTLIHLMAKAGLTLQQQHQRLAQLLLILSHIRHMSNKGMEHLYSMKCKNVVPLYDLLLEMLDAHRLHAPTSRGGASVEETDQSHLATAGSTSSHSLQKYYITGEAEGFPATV
The experiment in a line: In vitro concentration required to inhibit [3H]estradiol binding to human estrogen receptor alpha expressed in 293T cells. In kind it is cell-based.

Test [2] deals with Estrogen receptor beta (Homo sapiens, UniProt Q92731). The experiment in a line: In vitro concentration required to inhibit [3H]estradiol binding to human estrogen receptor beta expressed in 293T cells. In kind it is cell-based. The essentials: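 Increasing competitor concentrations from DMSO stocks. Incubated 16 h at 4 °C. Dextran-coated charcoal for 15 min at room temperature, then centrifuged. Supernatant counted by scintillation. Means of ≥3 experiments.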
Estrogen receptor beta, sequence (Q92731 whole entry): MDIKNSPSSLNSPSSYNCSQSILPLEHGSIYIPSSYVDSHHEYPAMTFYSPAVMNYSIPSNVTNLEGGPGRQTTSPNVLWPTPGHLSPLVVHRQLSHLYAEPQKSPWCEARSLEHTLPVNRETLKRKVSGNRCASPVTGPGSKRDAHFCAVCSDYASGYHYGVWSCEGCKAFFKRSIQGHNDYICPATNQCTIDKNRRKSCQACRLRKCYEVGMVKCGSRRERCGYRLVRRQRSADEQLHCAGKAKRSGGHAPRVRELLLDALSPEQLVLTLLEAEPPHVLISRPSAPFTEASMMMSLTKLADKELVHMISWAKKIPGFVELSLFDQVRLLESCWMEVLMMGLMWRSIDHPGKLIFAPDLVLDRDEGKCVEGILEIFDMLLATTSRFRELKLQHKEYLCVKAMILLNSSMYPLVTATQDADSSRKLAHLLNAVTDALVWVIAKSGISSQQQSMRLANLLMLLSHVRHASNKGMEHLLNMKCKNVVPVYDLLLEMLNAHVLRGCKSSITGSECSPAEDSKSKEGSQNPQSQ

The subject of test [3] is MCF7. Put plainly: Percent inhibition of antagonistic activity in MCF-7 cell lines derived from breast tumors that predominantly express ER-alpha. It counts as functional, Homo sapiens.
The test system of test [4] is MCF7. The experiment in a line: Inhibitory concentration required for antagonistic activity in MCF-7 cell lines derived from breast tumors that predominantly express ER-alpha. In kind it is functional, cell-based. The note with it: Homo sapiens.
Test [5] deals with MCF7. The experiment in a line: Percent agonistic activity in MCF-7 cell lines derived from breast tumors that predominantly express ER-alpha. It counts as functional, Homo sapiens. The essentials: (§1)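 MCF7 cells plated at 6000/well in IMDM with 5% FBS and attached overnight. Steroid-depleted over 48 h with two changes of medium containing 5% charcoal-dextran stripped FBS. Compounds given as log dilutions from 10^-13 to 10^-6 M in 0.1% DMSO, 8 replicate wells each. Medium and compound renewed at day 4. DNA content measured by Hoechst 33258 after 7 days total exposure.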

The subject of test [6] is MCF7. The experiment in a line: Effective concentration required for agonistic activity in MCF-7 cell lines derived from breast tumors that predominantly express ER-alpha. The note with it: Homo sapiens. In kind it is functional, cell-based. The essentials: as §1

Regarding `Oc1ccc2c(c1)CCN(c1ccccc1)C2c1cccs1` (stereo unspecified), the concentration for half-maximal inhibition (IC50) turned out to be 50 nM in test [1] and 26.3 nM in test [2].

Take `CC(C)C1c2ccc(O)cc2CCN1c1ccccc1` (stereo unspecified): the figures for the IC50 in test [1] and in test [2] were 42.7 nM and 180 nM, respectively.

As to `O=C(/C=C/c1ccc(N2CCc3cc(O)ccc3C2c2ccccc2)cc1)N1CCOCC1` (stereo unspecified), the half-inhibitory concentration (IC50) in test [1] came out at 5.9 nM; in test [2] it was 4.8 nM.

`O=C(N1CCc2cc(O)ccc2C1c1cccs1)C(F)(F)F` (stereo unspecified): the IC50 stood at 385 nM in test [1] and 63.5 nM in test [2].

Turning to `Cc1ccc(S(=O)(=O)N2CCc3cc(O)ccc3C2c2ccc(OCCN3CCCC3)cc2)cc1` (stereo unspecified), the half-maximal inhibitory concentration (IC50) in test [1] came out at 24.8 nM; in test [2], 71.2 nM; in test [4], 29.8 nM. In test [3], the Inhibition was found to be 66%.

Consider `O=S(=O)(c1cccc2ccccc12)N1Cc2cc(O)ccc2C(c2ccc(O)cc2)C1` (stereo unspecified), for which the IC50 in test [1] came to 28 nM; in test [2] it was 10.7 nM.

For the compound `O=S(=O)(c1cccc2ccccc12)N1CCc2cc(O)ccc2C1c1ccc(OCCN2CCCC2)cc1` (stereo unspecified), the half-maximal inhibitory concentration (IC50) in test [1] amounted to 5.6 nM; in test [2], 21.3 nM; in test [4], 51.3 nM. In test [3], this compound yielded an Inhibition of 96%.

Consider `O=C(c1ccccc1)N1Cc2cc(O)ccc2C(c2ccc(O)cc2)C1` (stereo unspecified), for which the results for the IC50 in test [1] and in test [2] were 160 nM and 27.9 nM, respectively.

With `Oc1ccc2c(c1)CCN(Cc1ccccc1)C2c1ccc(OCCN2CCCC2)cc1` (stereo unspecified), the 50% inhibitory concentration (IC50) in test [1] amounted to 4.7 nM; in test [2] it was 42.2 nM.

As for `Oc1ccc2c(c1)CCN(c1ccccc1)C2CC1CCCCC1` (stereo unspecified), the values for the half-inhibitory concentration (IC50) in test [1] and in test [2] were 53.1 nM and 295 nM, respectively.

With `O=C(N1CCc2cc(O)ccc2[C@@H]1c1ccc(O)cc1)C(F)(F)F`, the IC50 in test [1] and in test [2] was above 3200 nM in each case.

Consider `O=C(c1ccccc1)N1CCc2cc(O)ccc2C1c1ccc(OCCN2CCCC2)cc1` (stereo unspecified), for which the half-maximal inhibitory concentration (IC50) worked out at 562 nM in test [1] and 2250 nM in test [2].

Turning to `O=S(=O)(c1ccccc1)N1Cc2cc(O)ccc2C(c2ccc(O)cc2)C1` (stereo unspecified), the IC50 was 120 nM in test [1] and 41.7 nM in test [2].

As to `O=C(N1CCc2cc(O)ccc2[C@H]1c1ccc(O)cc1)C(F)(F)F`, the IC50 in test [1] amounted to 53.6 nM; in test [2], 8.9 nM.

For the compound `Oc1ccc2c(c1)CCN(c1ccccc1)C2C1CCCCC1` (stereo unspecified), the results for the IC50 in test [1] and in test [2] were 29.8 nM and 99 nM, respectively. Also, the Activity in test [5] amounted to 93%. Besides, in test [6], the EC50 was 11.1 nM.

`CN(C)C(=O)/C=C/c1ccc(N2CCc3cc(O)ccc3C2c2ccccc2)cc1` (stereo unspecified): the IC50 in test [1] amounted to 8 nM; in test [2], 8.7 nM.

Regarding `Oc1ccc2c(c1)CCN(Cc1ccc3c(c1)OCO3)C2c1ccc(OCCN2CCCC2)cc1` (stereo unspecified), the IC50 in test [1] came out at 9.2 nM; in test [2], 220 nM.

As to `O=S(=O)(c1ccccc1)N1CCc2cc(O)ccc2C1c1ccc(OCCN2CCCC2)cc1` (stereo unspecified), the values for the half-maximal inhibitory concentration (IC50) in test [1] and in test [2] were 5.2 nM and 18.5 nM, respectively.

As for `CCCc1ccc(S(=O)(=O)N2CCc3cc(O)ccc3C2c2ccc(OCCN3CCCC3)cc2)cc1` (stereo unspecified), the half-inhibitory concentration (IC50) amounted to 29.4 nM in test [1] and 133 nM in test [2].

Regarding `O=S(=O)(c1ccc2ccccc2c1)N1CCc2cc(O)ccc2C1c1ccc(OCCN2CCCC2)cc1` (stereo unspecified), the concentration for half-maximal inhibition (IC50) was determined as 112 nM in test [1] and 1080 nM in test [2].

Regarding `CCOC(=O)N1CCc2cc(O)ccc2C1c1ccc(OCCN2CCCC2)cc1` (stereo unspecified), the results for the concentration for half-maximal inhibition (IC50) in test [1] and in test [2] were 44.3 nM and 293 nM, respectively.

For `O=C(N1CCc2cc(O)ccc2C1c1ccc(OCCN2CCCC2)cc1)C(F)(F)F` (stereo unspecified), the half-maximal inhibitory concentration (IC50) was 28.7 nM in test [1], 93.3 nM in test [2] and 86.6 nM in test [4]. In test [3], the Inhibition worked out at 83%.

On to `Oc1ccc2c(c1)CCN(c1ccccc1)C2c1ccc(OCCN2CCCC2)cc1` (stereo unspecified), for which the IC50 amounted to 11.5 nM in test [1] and 22.2 nM in test [2].

`Oc1ccc2c(c1)CCN(c1ccccc1)C2Cc1ccccc1` (stereo unspecified): the IC50 in test [1] was found to be 6.7 nM; in test [2], 66.4 nM.

With `O=C(N1CCc2cc(O)ccc2C1c1ccccc1)C(F)(F)F` (stereo unspecified), the IC50 in test [1] was determined as 235 nM; in test [2], 27.4 nM.

With `O=C(N1CCc2cc(O)ccc2C1c1ccc(Br)cc1)C(F)(F)F` (stereo unspecified), the IC50 was 165 nM in test [1] and 22 nM in test [2].

`Oc1ccc(C2CN(Cc3ccccc3)Cc3cc(O)ccc32)cc1` (stereo unspecified): the half-inhibitory concentration (IC50) amounted to 20.1 nM in test [1] and 13.1 nM in test [2].

As for `O=C(N1Cc2cc(O)ccc2C(c2ccc(O)cc2)C1)C(F)(F)F` (stereo unspecified), the figures for the IC50 in test [1] and in test [2] were 123 nM and 11.4 nM, respectively.

As for `Oc1ccc2c(c1)CCN(c1ccccc1)C2c1ccccc1` (stereo unspecified), the IC50 in test [1] worked out at 30.7 nM; in test [2] it was 48.8 nM.

The record behind these values is ChEMBL document CHEMBL1146753, “Tetrahydroisoquinolines as subtype selective estrogen agonists/antagonists” (Bioorg Med Chem Lett, 2004).
